High-throughput results: PubChem, Johns Hopkins Ion Channel Center
An excerpt weighted towards active compounds, which were near 3.5% of everything screened.
MrgX1 agonist: human MrgX1 receptor agonism, primary screen. MrgX1-HEK293 cells, Fluo-4 calcium fluorescence, agonist mode; hits give high values. 310,000 tested, 0.44% active. B-score at 10 µM;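 active means calcium response B-score plate-corrected fluorescence ratio at least 3 library SD, with starting fluorescence B-score inside 5 SD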
Target sequence (Q96LB2 whole entry, looked up): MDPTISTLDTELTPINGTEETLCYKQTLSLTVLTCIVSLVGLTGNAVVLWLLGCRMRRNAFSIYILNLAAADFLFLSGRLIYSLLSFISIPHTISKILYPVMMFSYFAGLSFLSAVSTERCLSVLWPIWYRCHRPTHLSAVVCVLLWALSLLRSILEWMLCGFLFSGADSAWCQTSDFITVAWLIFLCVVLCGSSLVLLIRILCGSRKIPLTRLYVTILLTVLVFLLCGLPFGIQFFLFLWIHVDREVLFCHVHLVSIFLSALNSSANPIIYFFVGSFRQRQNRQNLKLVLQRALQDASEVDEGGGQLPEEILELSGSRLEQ
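System: HEK293 cells stably expressing human MrgX1 receptor; Dosing: test compound in the initial addition of three; Schedule: overnight plating, then 30 min 37 °C plus 30 min room-temperature dye loading; Detection: kinetic calcium dye fluorescence, Fluo-4 NW; Controls: per-plate positive and negative controls for Z′ factor.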
RGS4 inh: human RGS4 inhibition; P49798; HEK293 M3R/RGS4 inducible, Fluo-4 calcium flux; hits give high values; triggered by carbachol at its EC20; B-score at 10 µM; 310,000 tested, 0.45% active;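 active means B-score, a plate-corrected calcium signal, over three deviations above library mean, with baseline fluorescence within five deviations of library mean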;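 further: RGS4 expression induced by doxycycline in cells with stable M3 receptor; B-score is computed from the integrated fluorescence ratio over baseline after carbachol; higher B-score means a larger calcium signal and so more RGS4 inhibition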
Target sequence (P49798 whole entry, looked up): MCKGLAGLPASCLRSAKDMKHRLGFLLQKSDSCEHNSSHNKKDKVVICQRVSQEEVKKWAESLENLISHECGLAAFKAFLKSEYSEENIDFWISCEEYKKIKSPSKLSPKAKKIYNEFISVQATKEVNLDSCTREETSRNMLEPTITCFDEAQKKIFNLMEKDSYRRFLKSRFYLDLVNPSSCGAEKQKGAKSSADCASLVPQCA
MrgX1 allo act: allosterically activates human MrgX1 receptor signaling. Q96LB2. MrgX1-HEK293, Fluo-4 calcium flux, FDSS; hits give high values. B-score at 10 µM. 310,000 tested, 0.63% active. AID 588675;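 active means plate-corrected calcium response at least 3 library SD above typical, normal starting fluorescence, not activating the receptor alone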;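 further: compound read alongside a low EC10 to EC30 dose of BAM8-22 agonist; peak minus trough fluorescence over baseline measured at the second addition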
RGS4 pot: potentiators or activators of RGS4 | 310,000 tested, 0.92% active | AID 463111 | B-score at 10 µM | HEK293 M3R/inducible RGS4, carbachol calcium flux Fluo4; hits give low values;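 active means B-score of the integrated calcium signal more than 4 SD below the library mean, with starting fluorescence not abnormally high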;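 further: negative B-score means reduced calcium response which marks RGS4 activation or potentiation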
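System – HEK293 FlpIn-TREx cells, stable M3R, doxycycline-inducible RGS4 · Reagent – ECmax carbachol challenge · Times – compound preincubation 20 min at room temperature before agonist · Technique – Fluo4 fluorescence kinetic imaging of calcium · Measure – B score of integrated Fluo4 ratio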
MrgX1 antagonist: human MrgX1 receptor antagonism, primary screen | Q96LB2 | MRGX1-HEK293 calcium flux, Fluo-4, BAM8-22 antagonism; hits give low values | B-score at 10 µM | 310,000 tested, 1.3% active;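 active means calcium-response B-score plate-corrected more than 3 library SD below zero, starting fluorescence within 5 deviations, no agonist response on first addition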;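 further: peak minus trough fluorescence over baseline after final BAM8-22 challenge near maximal dose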
MrgX1 allo conf: human MrgX1 positive allosteric modulation, re-confirmation; shares compounds with MrgX1 allo act; MrgX1-HEK293, Fluo-4 calcium fluorescence, FDSS; activation (ratio percentage), % at 10 µM; 1,200 tested, 13% active; AID 602413;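 active means ratio at least 3 SD above the weak peptide control, stable starting fluorescence, no direct agonism earlier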;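 further: compound followed by low BAM8-22 agonist challenge near EC20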
HEK293 Ca flux: activity in parental HEK293 cells lacking MrgX1. shares compounds with MrgX1 antagonist. Fluo-4 calcium fluorescence, FDSS. fluorescence ratio F(max-min)/F0 at 10 µM. 4,000 tested, 2% active;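 active means duplicate-averaged calcium fluorescence ratio at least three times the standard deviation of buffer wells, a nonspecific response in parental cells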
HEK293 Ca counter: MrgX1 allosteric activator counter-screen hit in parental HEK293 cells; shares compounds with MrgX1 antagonist; parental HEK293 calcium flux, Fluo-4 fluorescence ratio; hits give high values; fluorescence ratio F(max-min)/F0 at 10 µM; 4,000 tested, 0.4% active; AID 624114;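 active means calcium fluorescence ratio, averaged over duplicates, at least 3 SD of the buffer-well ratio, meaning a nonspecific response in receptor-free cells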;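 further: untransfected parental HEK293 lacking MrgX1 used as counterscreen for MrgX1 allosteric activators; fluorescence change taken during the second addition on a kinetic imager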
HEK293 Ca cntr2: activity in parental HEK293 cells lacking MrgX1 receptor; shares compounds with MrgX1 antagonist; Fluo-4 calcium fluorescence (FDSS); hits give high values; fluorescence ratio F(max-min)/F0 at 10 µM; 4,000 tested, 8.7% active;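 active means calcium fluorescence ratio at least three times the spread of buffer wells, meaning a non-specific response in parental cells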
Numbers stand for hits; i = inactive; nt = no result given.

SMILES	MrgX1 agonist	RGS4 inh	MrgX1 allo act	RGS4 pot	MrgX1 antagonist	MrgX1 allo conf	HEK293 Ca flux	HEK293 Ca counter	HEK293 Ca cntr2
CC(C)N1CCc2c(sc(NC(=O)Cc3ccccc3)c2C(N)=O)C1	i	i	i	i	i	nt	nt	nt	nt
CCN(CC(=O)Nc1c(F)cccc1F)C(=O)Cc1csc(-c2ccccc2)n1	i	i	7.5	i	i	i	i	i	i
CCOC(=O)N1CCN(c2cc(=O)n(-c3cccc(C)c3)c(=O)[nH]2)CC1	i	i	11	i	i	i	i	i	i
CC(=O)Cc1nsc(NC(=O)c2ccc(-c3ccccc3Cl)o2)n1	i	i	26	i	i	i	i	i	i
Nc1nc(C(c2ccccc2)c2ccccc2)cs1	i	i	8.71	i	i	i	i	i	i
Cc1ccsc1C(=O)N1CCN(S(=O)(=O)c2cccc(F)c2)CC1	i	i	i	i	i	nt	nt	nt	nt
CN1CCN(c2ncnc3scc(-c4ccccc4Cl)c23)CC1	i	i	i	i	i	nt	nt	nt	nt
COC(=O)c1ccc(NS(=O)(=O)c2ccc(Cl)cc2)o1	i	i	22	i	i	12%	i	i	i
C=CCn1c(SCC(=O)N(CCO)CCO)nc2sc3c(c2c1=O)CCC3	i	i	i	i	i	nt	nt	nt	nt
O=C(OCCN1C(=O)c2ccccc2C1=O)c1cc(S(=O)(=O)N2CCOCC2)ccc1F	i	i	6.8	i	i	i	i	i	i
CCCCCCn1c(N2CCCC2)nc2c1c(=O)n(C)c(=O)n2C	i	i	7.7	i	i	i	i	i	i
Cc1ccc(C)c(Cc2c(C)nc(C)[nH]c2=O)c1	i	i	i	i	i	nt	nt	nt	nt
NC1=NC[C@@H](Cc2ccc(O)cc2)N1CCc1cc(C(F)(F)F)cc(C(F)(F)F)c1	i	i	i	i	i	nt	nt	nt	nt
Cc1cc[n+](CC[n+]2ccc(C)cc2)cc1	i	i	i	i	i	nt	nt	nt	nt
Cc1ccc(Nc2nnc(SCC(=O)NCCN3C(=O)CSC3=O)s2)cc1	i	i	i	i	i	nt	nt	nt	nt
CCC(C)Nc1nc2c(C)cccn2c(=O)c1C=Nc1ccc(OC)cc1 (centres undefined)	i	i	i	i	i	nt	nt	nt	nt
Cc1ccn2c(NC3CCCC3)c(-c3ccncc3)nc2c1	i	i	7.3	i	i	14%	i	i	i
CC1=C(C(=O)OCc2ccccc2)C(c2cccc(F)c2)NC(=O)N1 (centres undefined)	i	i	i	i	i	nt	nt	nt	nt
CSc1ccccc1NC(=O)c1ccccc1N(C)S(C)(=O)=O	i	i	8.17	i	i	10.0%	i	i	i
NC(=O)c1c(NC(=O)c2cccs2)sc2c1CCCCCC2	i	i	8.52	i	i	i	i	i	i
Cc1ccc(-n2c(COc3ccccc3)n[nH]c2=S)cc1	i	i	8	i	i	i	i	i	i
CN(C)CCn1c2ccccc2c2nc3ccc([N+](=O)[O-])cc3cc21	i	i	i	i	i	nt	nt	nt	nt
COc1ccc(-c2noc3c2-c2nc(-c4ccccc4)sc2CC3)cc1	i	i	i	i	i	nt	nt	nt	nt
O=C(COC(=O)C12CC3CC(CC(O)(C3)C1)C2)Nc1ccccc1OC(F)F	i	i	i	i	i	nt	nt	nt	nt
COc1cc(/C(C)=N/N2CCN(c3ccccc3OC)CC2)ccc1O	i	i	i	i	i	nt	nt	nt	nt
SMILES	MrgX1 agonist	RGS4 inh	MrgX1 allo act	RGS4 pot	MrgX1 antagonist	MrgX1 allo conf	HEK293 Ca flux	HEK293 Ca counter	HEK293 Ca cntr2
COc1ccc(CSCCNC(=S)Nc2ccccc2)cc1Cl	i	i	i	i	i	nt	nt	nt	nt
Cc1ccccc1-n1ncc2c1CC(C)(C)CC2NC(=O)CCC(F)(F)F (centres undefined)	i	i	9.8	i	i	i	i	i	i
N=C1/C(=C/c2ccc(OCc3ccccc3F)cc2)C(=O)N=C2SC(CC(=O)N3CCOCC3)=NN12	i	i	35	i	i	21%	i	i	i
O=C(Nc1ccccc1F)Nc1ccccc1F	i	i	7.2	i	i	i	i	i	i
CCCNC(=O)/C(=C/c1cn(S(=O)(=O)N(C)C)c2ccccc12)NC(=O)c1ccc(OC)cc1	i	i	36	i	i	15%	i	i	i
CC(=O)Nc1ccc(S(=O)(=O)NCc2ccc(C(=O)N3CCOCC3)cc2)cc1	i	i	7.38	i	i	i	i	i	i
Cc1ccc(C(=O)c2cn[nH]c2-c2cc(Cl)ccc2O)cc1	i	i	10.8	i	i	i	i	i	i
COCCN(C(=O)c1ccc(OCC(C)C)cc1)c1c(N)n(Cc2ccccc2)c(=O)[nH]c1=O	i	i	i	i	i	nt	nt	nt	nt
O=C(NNC(=O)c1ccc(SCC2CCCO2)c([N+](=O)[O-])c1)c1ccc(Cl)c([N+](=O)[O-])c1 (centres undefined)	i	i	i	i	i	nt	nt	nt	nt
COc1ccc(/C=N/NC(=O)c2ccc3c(c2)NC(=O)C(C)(C)O3)cc1OC	i	i	i	i	i	nt	nt	nt	nt
Cc1nc2c3cc(F)ccc3n(Cc3ccccc3F)c2s1	i	i	9	i	i	i	i	i	i
Cc1ccc(S(=O)(=O)N(CC(O)CN2C(=O)NC(C)(C)C2=O)c2ccccc2)cc1 (centres undefined)	i	i	i	i	i	nt	nt	nt	nt
Cc1c(CC(=O)O)c(=O)oc2c(C)c(OCc3c(F)cccc3Cl)ccc12	i	i	13	i	i	i	i	i	i
CCN1C(=O)CSC1=NC1C2CC3CC(C2)CC1C3 (centres undefined)	i	i	14	i	i	i	i	i	i
Cc1nc2cc(Cl)ccc2n1-c1ccccc1	i	i	16	i	i	i	i	i	i
O=C(NCc1ccco1)C1CCCN(S(=O)(=O)c2ccc(Br)cc2)C1 (centres undefined)	i	i	i	i	i	nt	nt	nt	nt
O=C(Nc1ccc(C(=O)NC2CCCCC2)cc1)c1cccnc1	i	i	10	i	i	i	i	i	i
CN1CCc2c(OCC(=O)N3CCC(Cc4ccccc4)CC3)cccc2C1=O	i	i	9.8	i	i	i	i	i	i
COc1ccc(CN(CC2CCCO2)C(=O)c2cc3sccc3n2C)c(OC)c1 (centres undefined)	i	i	6.5	i	i	i	i	i	i
CCC(C)NCCOc1ccccc1C (centres undefined)	i	i	12.7	i	i	i	i	i	i
Cc1cccc(C)c1NC(=O)COC(=O)c1cccc2c1C(=O)c1ccccc1C2=O	i	i	i	i	i	nt	nt	nt	nt
COC(CNC(=O)c1ccc2c(c1)ncn2-c1ccc(C)cc1C)OC	i	i	i	i	i	nt	nt	nt	nt
Cc1cc(Nc2cccc(Br)c2)c2ccccc2n1	i	i	i	i	i	nt	nt	nt	nt
